From PubChem
The list is not random: actives were taken first. Their share in the collection is about 2.2%.
Hck-Nef inh – blocks Nef-activated human Hck kinase; Recombinant Hck-YEEI plus Nef, Z-Lyte FRET kinase assay; 220,000 compounds, 0.68% hits; P08631; inhibition, % at 20 µM;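 active means Hck-Nef kinase inhibition above about 50%, limit read from the data; inactive means inhibition below that limit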;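 further: 0% = DMSO with Hck plus Nef and 100% = Hck alone without Nef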
eIF4E-4G inh – blocks eIF4E binding to eIF4G | P63073+Q04637 | inhibition, % at 21.7 µM | 220,000 compounds, 0.37% hits | AID 782 | TR-FRET eIF4E-eIF4GI(517-606) binding, 2 h;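 active means inhibition above about 30%, limit read from the data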;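 further: 0% = full FRET control wells and 100% = background wells lacking eIF4GI fragment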
Runt-CBFb FRET – inhibitors of human RUNX1 Runt domain binding to CBFb | inhibition, % at 20 µM | Cerulean-Runt/Venus-CBFb FRET ratio 530/480, 1 h | 220,000 compounds, 0.46% hits | Q01196+Q13951 | AID 1496;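 active means inhibition over about 50% at 20 µM in the single-dose screen, limit read from the data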;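 further: 0% = DMSO wells and 100% = excess unlabeled CBFb competitor control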
Target sequence (Q01196 whole entry, looked up, the tested form may be a part): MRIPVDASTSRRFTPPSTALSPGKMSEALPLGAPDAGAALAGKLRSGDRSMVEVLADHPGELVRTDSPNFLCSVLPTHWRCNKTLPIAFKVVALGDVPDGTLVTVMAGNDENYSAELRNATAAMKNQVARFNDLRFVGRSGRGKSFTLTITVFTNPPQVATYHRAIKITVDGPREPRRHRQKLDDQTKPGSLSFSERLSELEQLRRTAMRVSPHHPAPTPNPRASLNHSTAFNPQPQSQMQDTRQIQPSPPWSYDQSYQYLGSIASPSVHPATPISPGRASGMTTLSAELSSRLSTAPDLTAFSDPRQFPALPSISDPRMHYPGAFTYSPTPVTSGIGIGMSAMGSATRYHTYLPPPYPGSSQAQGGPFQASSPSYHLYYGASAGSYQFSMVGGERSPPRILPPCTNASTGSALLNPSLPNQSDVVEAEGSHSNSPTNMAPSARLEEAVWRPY
Target sequence (Q13951 whole entry, looked up, the tested form may be a part): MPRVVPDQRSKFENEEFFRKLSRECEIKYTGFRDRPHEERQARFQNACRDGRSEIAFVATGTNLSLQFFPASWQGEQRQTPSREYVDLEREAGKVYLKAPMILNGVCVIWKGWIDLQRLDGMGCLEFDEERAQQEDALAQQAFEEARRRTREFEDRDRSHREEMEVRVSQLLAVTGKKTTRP
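System: Cerulean-labeled Runt domain protein | Quantity: 100 nM of each labeled protein | Schedule: 1 h compound exposure, room temperature | Detection: Fluorescence energy transfer, 422 nm excitation, 530/480 nm emission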
Runt-SMMHC FRET – blocks binding of human RUNX1 Runt domain to CBFb-SMMHC; Cerulean-Runt/Venus-CBFb-SMMHC FRET ratio 530/480, 1 h; AID 1434; 220,000 compounds, 0.74% hits; inhibition, % at 20 µM;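 active means mean inhibition across duplicate retests at 20 µM reaching about 50%, limit read from the data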;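 further: 0% = DMSO wells and 100% = wells with excess untagged CBFb-SMMHC; inhibitors lower the FRET ratio by blocking Runt binding to CBFb-SMMHC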
RanGTP-Impb inh – inhibitors of RanGTP-importin-beta interaction, primary screen, biochemical, FRET, CFP-Ran, YFP-importin-beta, homogeneous. cell-free CFP-Ran/YFP-importin-beta FRET ratio. 300,000 compounds, 1.1% hits. inhibition, % (no concentration beside the values);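 active means more than half of the replicate wells show a fall in the fluorescence ratio signal beyond about 16%, limit read from the data, passing the limit was not always enough; inconclusive means exactly half of the replicate wells pass the set limit; inactive means fewer than half of replicates pass the limit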;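 further: 0% = DMSO wells and 100% = Ran loaded with GDP instead of GTP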
PERK inh – human PERK inhibition, primary cell-based screen; CHO PERK-DD fusion, SEAP luminescence translation reporter; Q9NZJ5; inhibition, % at 5.6 µM; 220,000 compounds, 0.17% hits;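 active means inhibition above the mean inhibition of all tested compounds plus 3 SD, set separately per screening campaign, cut at about 2.9% in these data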;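 further: PERK kinase domain activated by AP20187 dimerizer at 100 nM; 0% = DMSO with dimerizer and 100% = rapamycin at 8.4 µM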
Starred values were filed as active, the others as inactive; u = inconclusive; x = no result given; [ ] = dose if it differs, or a comment.

SMILES	Hck-Nef inh	eIF4E-4G inh	Runt-CBFb FRET	Runt-SMMHC FRET	RanGTP-Impb inh	PERK inh
Cc1ccc(/C=N/NC(=O)C[n+]2ccccc2)s1	3	1	-1	3	-1	0
Cc1cccc(/C=N/n2c(C)nnc2C)c1	1	3	-3	-2	1	3.1*
Cc1cc(O)ccc1Nc1nc2ccccc2nc1Nc1ccc(O)cc1C	1	1	38	x	37*	0
O=C(Nc1cccc(NC(=O)c2ccco2)c1)c1ccc([N+](=O)[O-])cc1	5	-3	0	-2	75*	1
CC(=O)c1sc2nc(-c3cccs3)ccc2c1N	1	-1	28	83*	-38	0
CCc1nnc(NC(=O)CSc2nc3ccccc3s2)s1	1	2	-1	-52	-1	1
COc1ccccc1OCCc1nnc(N)s1	2	8	4	0	7	3.3*
CCOC(=O)/C(C#N)=C\C=C1C=CN(C)C=C1	-2	9	x	-86	51*	0
Cc1ccc(C2=NN=C(NC(=O)CSc3nncn3C)SC2)cc1	19	0	49	61*	-1	2
N#C/C(=C\c1ccc(-c2ccc([N+](=O)[O-])cc2)o1)C(=O)Nc1nc(-c2cccs2)cs1	67*	31*	-5	-12	-3	0
O=S(=O)(O)c1ccc(N2N=C(c3ccccc3)CC2c2ccccc2)cc1 (stereo not drawn)	85*	5	5	22	u	1
COc1ccc(/C=N/NC(=O)c2cccc(C(=O)N/N=C/c3ccc(OC)cc3)n2)cc1	x	x	x	x	-1	x
COCCCn1c(=N)c(C(=O)NCC2CCCO2)cc2c(=O)n3cccc(C)c3nc21 (stereo not drawn)	196*	-2	19	60*	177*	-1
N=c1c(C(=O)NCCc2ccccc2)cc2c(=O)n3ccccc3nc2n1CC1CCCO1 (stereo not drawn)	x	x	x	x	179*	x
COc1cc(C2CC(=O)C3=C(C2)Nc2ncnn2C3c2cccs2)cc(OC)c1OC (stereo not drawn)	14	-2	26	32	4	0
COc1ccccc1C(=O)NC(=S)Nc1ccccc1N1CCCC1	x	x	x	x	4	x
COc1ccc(OC)c(NC2c3ncccc3C(=O)N2Cc2ccco2)c1 (stereo not drawn)	0	-1	8	7	-1	0
Cc1nc(N2CCC(C)CC2)c2c(C)c(C(=O)Nc3cccc(C(F)(F)F)c3)sc2n1	22	1	-6	-4	-4	2
CN(Cc1c(O)ccc2c1oc(=O)c1ccccc12)C1CCCCC1	-5	14	-9	-35	-4	-1
C=CCOc1ccccc1C1C2=C(CC(C)(C)CC2=O)Nc2c1c(=O)n(C)c(=O)n2C (stereo not drawn)	8	-2	24	46	2	2
Cc1ccc(S(=O)(=O)c2cc3c(=O)n4cccc(C)c4nc3n(CC3CCCO3)c2=N)cc1C (stereo not drawn)	21	-6	66*	88*	137*	0
O=C(c1cc2ccccc2o1)N1CCOCC1	x	x	x	x	4	x
Cc1cc(-c2nn(C)c(=O)c3ccccc23)ccc1CNC(=O)NC1CCCCC1	15	-6	-2	-3	1	1
CN(Cc1ccccc1)C1=CC(=[N+]2CCCCC2)CC(C)(C)C1	1	4	-11	8	4	0
COc1ccc(-c2csc(NC(=O)C3CC(=O)N(c4ccc5c(c4)OCCO5)C3)n2)cc1 (stereo not drawn)	3	1	-2	-8	3	-1
Cc1ccc(-c2cc(C(F)(F)F)n3ncc(C(=O)NCc4ccco4)c3n2)cc1	23	-5	-1	-11	3	1
COc1ccc(Cn2nnnc2C(c2ccc(N(C)C)cc2)N2CCC(C(N)=O)CC2)cc1 (stereo not drawn)	19	5	8	5	-175	0
O=C(OCC(=O)N1CCCC1)c1ccc(NS(=O)(=O)c2cccs2)cc1O	-19	-3	-3	-6	-3	1
O=C(Nc1ccccc1F)Nc1cc(S(=O)(=O)N2CCOCC2)ccc1N1CCCC1	19	0	-2	0	2	1
CN(C)S(=O)(=O)c1ccc(C(=O)NCc2ccccn2)cc1	23	-1	-1	0	x	2
